MsrA inh: inhibitors of bovine MsrA. inhibition, % at 15.5 µM. AID 651718. 360,000 tested, 0.75% active. purified bovine MsrA, absorbance read-out; in the data active = inhibition above about 4.5%
GalR3 antagonist: blocks the human galanin receptor 3; inhibition, % at 3 µM; HEK293 GalR3-CNG cAMP membrane potential fluorescence; galR3 body fused to GalR1 C-terminus; O60755; 360,000 tested, 0.44% active;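 active = inhibition above the screen-wide average plus 3 SD, cut at about 13% in these data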;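 note: forskolin and galanin both at EC90 stimulate the cells; cAMP rise reported by CNG channel membrane potential dye signal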
bovine MsrA act: bovine methionine sulfoxide reductase A activation | AID 602163 | 360,000 tested, 0.3% active | purified bovine MsrA, absorbance read-out | activation, % at 10.6 µM; in the data active = activation above about 7.5%
NR2E3 ag-1: agonists of human NR2E3 nuclear receptor; inhibition of corepressor binding, % at 3.98 µM; AID 602229; 360,000 tested, 0.35% active; CHO-S Gal4-NCOR/VP16-NR2E3 two-hybrid, luciferase;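 active = inhibition above the mean of all tested compounds plus 3 SD, cut at about 70% in these data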;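 note: higher means lower luciferase signal from less NR2E3 corepressor binding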
Target sequence (Q9Y5X4 whole entry, looked up, the tested form may be a part): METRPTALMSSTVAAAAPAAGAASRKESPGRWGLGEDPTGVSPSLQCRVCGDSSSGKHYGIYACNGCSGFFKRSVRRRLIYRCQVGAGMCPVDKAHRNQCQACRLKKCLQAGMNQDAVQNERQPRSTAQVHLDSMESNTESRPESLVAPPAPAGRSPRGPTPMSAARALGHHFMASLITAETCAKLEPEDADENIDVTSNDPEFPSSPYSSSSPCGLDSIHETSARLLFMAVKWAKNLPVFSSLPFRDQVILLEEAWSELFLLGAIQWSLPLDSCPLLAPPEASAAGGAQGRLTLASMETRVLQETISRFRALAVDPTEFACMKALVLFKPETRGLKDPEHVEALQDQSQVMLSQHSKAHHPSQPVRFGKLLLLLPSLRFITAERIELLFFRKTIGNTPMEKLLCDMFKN
NR2E3 ag-2: activates human photoreceptor nuclear receptor NR2E3 | GST-NR2E3/biotin-RetCOR TR-FRET, 1536-well | 320,000 tested, 0.12% active | inhibition of corepressor binding, % at 4.78 µM;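 active = percent inhibition above the cutoff of mean plus 3 SD of all tested compounds, set per screening campaign, cut at about 20% in these data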
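Material – GST-tagged NR2E3 plus biotinylated RetCOR corepressor · Quantity – NR2E3 fusion 1.35 nM · Times – 5 h incubation at 4 °C · Medium – pH 7.5 Tris-based buffer · Technique – TR-FRET, Eu(K)-anti-GST donor, streptavidin-D2 acceptor, ex 340, em 617/671 nm · Benchmarks – high control biotin, low control 0.6% DMSO · Format – 1536-well plates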
NadD inh: NadD (S. aureus) enzyme inhibition; AID 602399; purified NadD enzyme, colorimetric absorbance read-out; inhibition, % at 20 µM; 360,000 tested, 0.78% active; in the data active = inhibition above about 26%
MsrA activ conf: bovine methionine sulfoxide reductase A activation confirmed; shares compounds with bovine MsrA act; purified bovine MsrA, absorbance read-out; activation, % at 10.6 µM; 1,000 tested, 12% active; AID 602270; in the data active = activation above about 4%;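 note: enzyme coupled to thioredoxin and thioredoxin reductase with NADPH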
Each line names hits and unclear results; the compound was inactive in the other large screens (follow-up assays come after a bar, where shown). Sampled rows, rich in hits. Any-hit rate of the full collection: about 2.5%.

CCOc1ccc(N2C(=O)CC(Sc3nc(-c4cccs4)cc(C(F)(F)F)c3C#N)C2=O)cc1 (stereo unspecified)	bovine MsrA act 10 | MsrA activ conf inactive
CC1(C)Cc2cccc(OCC(=O)N3CCN(c4ccc(F)cc4)CC3)c2O1	none
Cc1ccc(S(=O)(=O)N2CCC(C(=O)OCC(=O)N3CCc4ccccc43)CC2)cc1	bovine MsrA act 8.4 | MsrA activ conf inactive
CCN(CC)CCN1C(=O)C(O)=C(C(=O)c2ccco2)C1c1ccccn1 (stereo unspecified)	none
COc1cccc(-c2cc(C(F)(F)F)n3nc(N)nc3n2)c1	bovine MsrA act 14 | MsrA activ conf inactive
O=C(c1ccc([N+](=O)[O-])o1)N1CCN(c2nc3c(F)cc(F)cc3s2)CC1	none
NC(=O)NCc1ccccc1F	none
O=C(Nc1cccc(C(=O)O)c1)/C(=C\c1ccc2c(c1)OCO2)NC(=O)c1ccc(Br)o1	none
CC(=O)c1sc(Nc2nc3ccc(F)cc3s2)nc1C	bovine MsrA act 7.8 | MsrA activ conf inactive
COc1ccc(C(=O)CSc2nnc(CNC(=O)c3ccco3)n2C)cc1OC	none
Cc1ccc(COC(=O)c2cccc(S(=O)(=O)N3CCCCCC3)c2)cc1	none
Cc1cc(C)n2nc(C(=O)N/N=C/c3ccccc3Cl)nc2n1	none
Cc1cccc(N(CC(=O)NC2CCCC2)C(=O)CCCC(=O)Nc2ccccn2)c1	bovine MsrA act 7.7 | MsrA activ conf inactive
CC(C)Oc1ccc(C(=O)Nc2ccc(N3CCCC3)cc2)cc1	none (no result: MsrA inh, GalR3 antagonist)
Cc1ccc(S(=O)(=O)NC(c2ccccc2)C(C)C(=O)n2nc(C)cc2C)cc1 (stereo unspecified)	bovine MsrA act 8.1 | MsrA activ conf inactive
COc1cc(C(=O)Oc2cc(C)cc(C)c2)cc(OC)c1OC	bovine MsrA act 8.8 | MsrA activ conf inactive
COc1ccc2c(c1)c(C(=O)N/N=C/c1ccccc1Cl)c(C)n2C	none
NCCCCCc1nnc(SCc2ccc(Cl)c(Cl)c2)o1	bovine MsrA act 8.3 | MsrA activ conf inactive
COc1ccccc1OC(=O)c1ccc2nsnc2c1	bovine MsrA act 16 | MsrA activ conf inactive
O=C(CSc1nc2ccccc2c(=O)[nH]1)Nc1ccc(C(=O)O)cc1	none
C=CCN=C1NC(c2ccc(Cl)cc2)C(C(=O)OC)=C(C)N1C (stereo unspecified)	none (no result: bovine MsrA act, NR2E3 ag-1, NR2E3 ag-2, NadD inh)
CCCn1c(N)c(N(CCOC)C(=O)c2ccc(N3CCCC3=O)cc2)c(=O)[nH]c1=O	bovine MsrA act 7.9 | MsrA activ conf inactive
CCOC(=O)C1=NOC2(C1)C(=O)Nc1c(Cl)cccc12 (stereo unspecified)	none (no result: NR2E3 ag-2)
CCOc1ccc(/C(O)=C2/C(=O)C(=O)N(c3ccccn3)C2c2ccc(F)cc2)c(C)c1 (stereo unspecified)	none
COc1ccc(NS(=O)(=O)c2cc(NC(=O)c3ccc(F)cc3)ccc2OC)cc1	bovine MsrA act 9.7 | MsrA activ conf inactive
COc1ccc(CSCC(=O)Nc2ccc(S(=O)(=O)N3CCCCCC3)cc2)cc1	bovine MsrA act 8.8 | MsrA activ conf inactive
C=CC[C@@H](CC(=O)NCCO)C(=O)NC[C@H](OC(=O)[C@@H](CC=C)Cc1ccc(F)cc1)c1ccccc1	none (no result: NR2E3 ag-2)
CCc1cc2c3c(c1)C1(C(=O)N3C(C)(C)C=C2C)C(C#N)=C(N)Oc2[nH]c(=O)[nH]c(=O)c21 (stereo unspecified)	none
O=C(Nc1c(-c2ccc(F)cc2)nc2ccccn12)c1ccc(F)cc1	none
CC1(C)CC(=O)C(C(N)=NC(=O)c2ccccc2)=C(O)C1	none
CNS(=O)(=O)c1cccc(C(=O)OCC(=O)Nc2ccc(N3CCCCC3)cc2)c1	none
CC(=O)N1CCN(C(=O)c2cc(S(=O)(=O)N(C)c3ccc(F)cc3)ccc2Cl)CC1	none
O=C(Nc1ccc(Cl)cc1)N1CCN(c2ccc3nnc(-c4ccc(F)cc4)n3n2)CC1	none
CC(=O)Nc1ccc2c(=O)n(-c3ccccc3)sc2c1	bovine MsrA act 7.7 (no result: NR2E3 ag-2) | MsrA activ conf inactive
CCC1CCc2sc(C(=O)N(C)CC(=O)Nc3cccc(OC)c3)cc2C1 (stereo unspecified)	bovine MsrA act 11 | MsrA activ conf inactive
CC(=O)N1CCc2cc(C(=O)CN3CCN(c4ccccn4)CC3)ccc21	none
CN(CCN1CCc2ccccc2C1)Cc1nc(Cc2ccccc2F)no1	bovine MsrA act 15 (no result: NR2E3 ag-2) | MsrA activ conf inactive
Cc1cccc(C)c1-n1nnnc1-c1nc2cc(Br)ccc2[nH]c1=O	bovine MsrA act 8.0 (no result: NR2E3 ag-2) | MsrA activ conf inactive
O=C(NCC1CCN(Cc2ccc(F)cc2)CC1)C1CCCN(c2ncnc3c2nc2n3CCCCC2)C1 (stereo unspecified)	none
Cc1ccc(S(=O)(=O)NC(CC(=O)n2nc(C)cc2C)c2ccccc2)cc1 (stereo unspecified)	none
CN1CCN(C(=O)CN(c2cccc(Cl)c2)S(=O)(=O)c2ccccc2)CC1	bovine MsrA act 11 | MsrA activ conf inactive
O=c1[nH]c(=S)[nH]cc1Oc1ccc(Cl)cc1	bovine MsrA act 9.0 (no result: NR2E3 ag-2) | MsrA activ conf 4.2
COc1ccc(NC(=O)CSCC(=O)N(C)Cc2ccc(Cl)c(Cl)c2)cc1	bovine MsrA act 11 | MsrA activ conf inactive
Cc1ccc(N=Nc2cc(C)ccc2O)c(C)c1	bovine MsrA act 10 (no result: NR2E3 ag-2) | MsrA activ conf inactive
COc1ccc(OC)c(/C=N/N(CCC#N)C2=NS(=O)(=O)c3ccccc32)c1	bovine MsrA act 7.9 | MsrA activ conf 5.3
CN1CCN(CCCNC(=O)c2nnc(Cc3c(F)cccc3Cl)o2)CC1	none
O=C(C[n+]1cc(-c2ccccc2)n2c1CCC2)c1cccs1	bovine MsrA act 8.9 | MsrA activ conf inactive
CCCn1nc(C(=O)Nc2ccc3c(c2)OCO3)c2ccccc2c1=O	none
CCOc1cccc(C(c2c(C)n(C)n(-c3ccccc3)c2=O)c2c(C)n(C)n(-c3ccccc3)c2=O)c1OC	bovine MsrA act 13 | MsrA activ conf inactive
O=C(N/N=C/c1cccs1)C1COc2ccccc2O1 (stereo unspecified)	bovine MsrA act 8.6 | MsrA activ conf inactive
Clc1ccc(-c2csc(N3CCC(c4ccccc4)C3)n2)cc1 (stereo unspecified)	none
CCCn1c(=O)c2ccccc2n2c(SCC(=O)c3ccccc3)nnc12	bovine MsrA act 12 | MsrA activ conf inactive
CC(=O)c1sc(NC(=O)c2ccco2)nc1-c1ccccc1	none (no result: MsrA inh, GalR3 antagonist)
CCN1CCN(Cc2ccc(NC(=O)c3cc(NC(=O)N4CCNC4=O)cc(OC)c3)cc2C(F)(F)F)CC1	none
Cc1ccnc(NC(=O)CSc2ccc3c(c2)OCCO3)c1	none
CC(C)OC(=O)c1sc2nc(-c3ccccc3)ccc2c1N	bovine MsrA act 8.8 | MsrA activ conf inactive
COc1cccc(C2=Cc3ccc(F)cc3C(CC(C)=O)N2c2ccc(C#CC3(O)CCCCC3)cc2)c1 (stereo unspecified)	bovine MsrA act 8.1 (no result: NR2E3 ag-2) | MsrA activ conf inactive
CCCOc1ccc(NC(=O)CC2C(=O)N(C)C(=S)N2Cc2cccs2)cc1 (stereo unspecified)	none
CC(C)(C)c1ccc(OCCC(=O)NCC(c2cccs2)N2CCOCC2)cc1 (stereo unspecified)	bovine MsrA act 13 | MsrA activ conf inactive
CC1CCc2cc(F)ccc2N1C(=O)CCC(=O)O (stereo unspecified)	bovine MsrA act 9.8 | MsrA activ conf inactive

Screens deposited in PubChem by several laboratories.
